Source: paper PMC8717467 (Chemical biology & drug design, 2020)
Bridge positions count the residues as written; N and C are the ends. Peptide text beside a SMILES is read from it.

How the values were obtained:
[1] = test system: lymph node cells from type II collagen-immunized HLA-DQ8 mice; conditions: ref A. Gokhale et al., 2013; A. S. Gokhale et al., 2015; cited from earlier work
[2] = test system: adhesion between CD2 protein-expressing T cells and CD58 protein overexpressing Caco-2 cells; conditions: read-out: IC50 in cell adhesion assay, Jurkat/T cells and epithelial cells such as Caco-2 and OVCAR-3, ref A. Gokhale et al., 2011, 2013, A. S. Gokhale et al., 2015; cited from earlier work
Thermal stability = format: physicochemical
Method in brief: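 CD spectra of the peptide in water were recorded from 25 to 85 °C in 5 °C steps, 4 scans per temperature, 185–320 nm. Samples from 25, 55 and 85 °C were checked by mass spectrometry. Separately, peptide was incubated 30 min at 25, 55 or 85 °C, then run on C-18 HPLC and reported as relative peak area from triplicate experiments.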

[3] = Chemical stability in buffers of different pH; format: physicochemical; conditions: pH 1.5, 7.4 and 9.6 buffers, 30 days, HPLC, zero time peak area = 100%
[4] = test system: T cell proliferation of lymph node cells from peptide-immunized DQ8 mice; assay: Immunogenicity studies; format: in vivo; conditions: LNC T-cell proliferation 10 days after immunization
Method in brief: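 HLA-DQ8 mice were immunized with 200 μL of test peptide at 50 μg/mL. Ten days later, lymph nodes were harvested and made into single-cell suspensions. The lymph node cells were challenged in vitro with a range of peptide concentrations to measure T-cell proliferation. ConA (1 μg/mL) served as positive control. Results are stimulation index versus peptide concentration; an index above 2 counted as positive.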

[5] = molecular target: T1, adhesion between Jurkat cells (CD2) and OVCAR-3 cells (CD58) (Homo sapiens, UniProt P19256); conditions: read-out: IC50, Jurkat cell-OVCAR-3 cell adhesion assay
T1 sequence (P19256 29-250): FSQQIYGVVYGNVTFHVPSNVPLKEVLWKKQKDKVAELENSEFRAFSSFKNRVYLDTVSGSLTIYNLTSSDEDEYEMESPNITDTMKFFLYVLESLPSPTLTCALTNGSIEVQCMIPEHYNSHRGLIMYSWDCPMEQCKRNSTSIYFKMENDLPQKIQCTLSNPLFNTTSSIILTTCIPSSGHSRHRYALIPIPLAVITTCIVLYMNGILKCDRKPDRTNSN
T1 sequence (P06729 25-351 partner): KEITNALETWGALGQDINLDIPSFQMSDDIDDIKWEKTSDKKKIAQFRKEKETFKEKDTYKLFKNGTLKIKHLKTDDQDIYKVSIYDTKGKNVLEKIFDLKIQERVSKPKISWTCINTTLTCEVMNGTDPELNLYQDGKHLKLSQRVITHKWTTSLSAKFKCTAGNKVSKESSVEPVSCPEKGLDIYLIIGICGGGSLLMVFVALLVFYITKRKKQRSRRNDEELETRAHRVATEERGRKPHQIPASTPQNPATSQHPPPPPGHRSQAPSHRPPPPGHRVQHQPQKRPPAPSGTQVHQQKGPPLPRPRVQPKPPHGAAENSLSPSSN

[6] = molecular target: T2, adhesion between Jurkat cells (CD2 protein) and HFLS-RA cells (CD58 protein) (Homo sapiens, UniProt P19256); conditions: read-out: IC50, Jurkat cell - HFLS-RA cell adhesion assay
T2 sequence (P19256 29-250): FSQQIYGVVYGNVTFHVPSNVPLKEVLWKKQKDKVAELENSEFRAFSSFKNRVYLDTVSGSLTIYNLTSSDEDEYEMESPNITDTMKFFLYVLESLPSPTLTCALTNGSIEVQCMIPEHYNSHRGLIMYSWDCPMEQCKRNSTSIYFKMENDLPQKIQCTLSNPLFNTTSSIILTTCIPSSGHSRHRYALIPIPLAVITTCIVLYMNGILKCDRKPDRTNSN
T2 sequence (P06729 25-351 partner): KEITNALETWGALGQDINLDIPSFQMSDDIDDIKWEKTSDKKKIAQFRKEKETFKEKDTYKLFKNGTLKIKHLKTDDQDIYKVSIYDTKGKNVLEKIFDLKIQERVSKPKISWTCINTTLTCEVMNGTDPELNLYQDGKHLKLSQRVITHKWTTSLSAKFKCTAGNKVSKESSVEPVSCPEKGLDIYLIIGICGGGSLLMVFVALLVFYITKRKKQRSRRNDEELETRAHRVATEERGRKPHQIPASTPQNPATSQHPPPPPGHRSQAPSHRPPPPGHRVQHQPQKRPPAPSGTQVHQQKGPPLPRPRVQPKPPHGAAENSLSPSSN

CD58 adhesion domain = molecular target: T3, CD58 adhesion domain (Homo sapiens, UniProt P19256); assay: SPR
T3 chain: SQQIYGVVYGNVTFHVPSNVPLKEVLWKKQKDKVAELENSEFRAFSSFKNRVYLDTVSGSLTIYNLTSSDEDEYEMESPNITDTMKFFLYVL

CC[C@H](C)[C@@H]1NC(=O)[C@H](CC(=O)O)NC(=O)[C@H](CC(=O)O)NC(=O)[C@@H]2CCCN2C(=O)[C@H]2CCCN2C(=O)[C@H](CC(=O)O)NC(=O)[C@H](Cc2ccc(O)cc2)NC(=O)[C@H]([C@@H](C)CC)NC(=O)[C@H](CO)NC(=O)[C@H](CCCCN)NC1=O [Peptide 6]
T cell immune response in cells derived from transgenic mice that develop arthritis [1]: suppress the T cell immune response
IC50 [2]: 6.9 nM

C[C@@H]1NC(=O)[C@@H]2CSSC[C@H](NC(=O)[C@H](CC(=O)O)NC(=O)[C@H](CC(=O)O)NC(=O)CNC(=O)[C@H](CC(=O)O)NC(=O)[C@H](Cc3ccc(O)cc3)NC1=O)C(=O)N[C@@H](CCCCN)C(=O)N[C@@H](CO)C(=O)N[C@@H](C)C(=O)N1CCC[C@H]1C(=O)N1CCC[C@H]1C(=O)N[C@@H](CO)C(=O)N2 [SFTI-a1] (cyclo(APPSCAYDGDDCKS); disulfide 5-12)
Thermal stability: change of CD spectra with temperature (Thermal stability; in water, 25 to 85 °C in 5 °C steps, CD): not significantly changed
Thermal stability: change in HPLC peak area (Thermal stability; incubated at 55 and 85 °C for 30 min, HPLC C-18, triplicate experiments): no significant change in HPLC peak area
Thermal stability: mass spectrometric analysis (Thermal stability; samples incubated at different temperatures (25, 55, 85 °C) in solution): no change in its mass
Chemical stability: degradation in buffers [3]: not degraded significantly
Immunogenicity [4]: not immunogenic
IC50 [5]: 23.3 ± 4.62 nM
IC50 [6]: 37.2 ± 1.02 nM

B1: SFTI-a1 (peptide)
chain: cyclo(CKSAPPSCAYDGDD)
modifications: disulfide 1-8
SMILES: C[C@@H]1NC(=O)[C@@H]2CSSC[C@H](NC(=O)[C@H](CC(=O)O)NC(=O)[C@H](CC(=O)O)NC(=O)CNC(=O)[C@H](CC(=O)O)NC(=O)[C@H](Cc3ccc(O)cc3)NC1=O)C(=O)N[C@@H](CCCCN)C(=O)N[C@@H](CO)C(=O)N[C@@H](C)C(=O)N1CCC[C@H]1C(=O)N1CCC[C@H]1C(=O)N[C@@H](CO)C(=O)N2
Kd (CD58 adhesion domain): 320 nM
